Source: PubChem BioAssay (several laboratories)
Only a selection was taken, and hits are over-represented in it overall.
V-ATPase pH – yeast V-ATPase proton transport regulation by pHLuorin; 350,000 compounds, 0.37% hits; S. cerevisiae, pHLuorin cytosolic pH fluorescence; response, % at 10 µM; in the data active = response mostly above about 7.3%, no sharp cut-off; inactive = mostly below about 5.4%; also: actives read high
pCIP destab – lowers stability of the mouse p/CIP coactivator protein; Q05BA5; decrease of EGFP signal, % at 10 µM; 290,000 compounds, 0.01% hits; AID 1984; F442A p/CIP-EGFP cells, EGFP fluorescence, 16 h;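 active = EGFP signal decrease of at least 30% at 10 µM or well 3 SD below plate mean, unless failing retest; inactive = the rest, including hits failing retest or dose response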
Cl transport mod – modulators of human KCC2 chloride dependent transport; AID 1456; 190,000 compounds, 2.2% hits; B-score of Tl+ flux slope (higher = more flux/activation; lower = inhibition) at 10 µM; Q9H2X9; KCC2 cells, thallium flux FluoZin-2 fluorescence;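 active = thallium flux slope and its plate-corrected score both differing from the plate sample mean at a set confidence after two filtering rounds, in either direction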;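 also: slope of fluorescence scaled to starting intensity during 10 to 20 s after thallium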
Dynein cargo inh – blocks dynein driven cargo transport along microtubules | 3617.4 mouse cells, GR-EGFP nuclear translocation imaging; test concentration mostly 20 µM; stimulated with dexamethasone, 1 µM; active compounds read low | z-score, hits read low | 220,000 compounds, 0.47% hits;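 active = plate z-score of nuclear minus cytoplasmic receptor signal below a set negative limit, without overly bright fluorescence or cell loss, cut at about -3.5 in these data, passing the limit was not always enough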;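 also: z-score of nuclear minus cytoplasmic ring GR-EGFP intensity difference per well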
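Buffer or medium: Induction medium lacking tetracycline, stripped serum | Also added: Dexamethasone agonist, 1.0 µM final, for 30 min | Timing: 48 h induction, 1 h compound, 30 min dex at 37 °C | Detection: Formaldehyde fixation, Hoechst nuclear stain, 10x automated fluorescence imaging | Measure: Nuclear versus cytoplasmic GR-EGFP signal, averaged per well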
ABCB6 inh 2 – inhibitors of human ABC transporter ABCB6 | fluorescence ratio to DMSO, % at 10 µM | 360,000 compounds, 0.19% hits | K562-ABCB6 porphyrin accumulation, flow cytometry, 1 h; active compounds read low | Q9NP58;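 active = fluorescence ratio to DMSO below 75%, the collection mean minus 3 SD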;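 also: signal is porphyrin accumulated inside mitochondria; lower ratio means ABCB6 inhibition with less porphyrin fluorescence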
A number is an active result; – = inactive; · = no result shown.

SMILES	V-ATPase pH	pCIP destab	Cl transport mod	Dynein cargo inh	ABCB6 inh 2
O=C(CSc1ccc2c(c1)OCCO2)N1CCN(c2ccccc2)CC1	–	·	·	·	–
CCCc1nnc(NC(=O)c2cn(CC)c3cc(N4CCN(C)CC4)c(F)cc3c2=O)s1	–	–	–	–	–
COc1ccc(CCn2c(C(C)C)nc3c(c(=O)c4ccccc4n3C)c2=O)cc1	–	–	-4.25	–	–
CCC(=O)Nc1cccc(NC(=O)c2ccc(C)cc2Cl)c1	16.5	–	–	–	–
COC(=O)[C@@]1(Cc2ccc(OC)cc2)[C@@H]2C(=CC(=O)[C@H]2CC(=O)C(=O)N2CCCC2)CN1C(=O)c1ccccc1	–	–	–	-4.7	–
C=CCn1c(Sc2nnc(C)s2)nc2c1c(=O)[nH]c(=O)n2C	–	–	–	–	68.0
Cc1ccc(S(=O)(=O)NCCC2(C(C)C)CCOC(C)(C)C2)cc1 (stereo not drawn)	–	–	–	–	–
CCn1ncc(Br)c1C(=O)Nc1ccc(OC(F)(F)F)cc1	–	–	·	·	–
CC(=O)Nc1ccc(/C=C/c2noc(-c3ccccc3O)n2)cc1	–	–	·	·	–
CC1(C)C(=O)Nc2ccccc2N1C(=O)COc1cccnc1[N+](=O)[O-]	–	–	–	–	–
Cn1c(-c2ccc(F)cc2)cnc1SCC(=O)N1CCCc2ccccc21	–	–	–	–	–
Cc1cccn2c(=O)nc(SCC(=O)NCc3ccc(F)cc3)nc12	–	·	·	·	–
CC(C)Cn1c(=O)c(C2=NS(=O)(=O)c3ccccc3N2)c(O)c2ccccc21	·	·	8.8	–	·
COc1cc(Cl)c(C)cc1NC(=O)CN1CCN(C(=O)c2cccs2)CC1	–	·	·	·	–
O=C(Nc1ccccc1C(=O)O)c1cccc(NC(=O)c2ccc(Br)o2)c1	–	–	-3.25	–	–
COc1ccccc1N1CCN(C(=O)CCCNC(=O)Cn2cnc3sc(C)c(C)c3c2=O)CC1	–	–	·	·	–
C=CCN1C(c2ccc(Br)cc2)=CS/C1=C(\C#N)c1nnc(N2CCOCC2)n1-c1ccccc1	–	·	·	·	–
CCOC(=O)c1ccc(N2C(=O)CC(Sc3nnc(C)s3)C2=O)cc1 (stereo not drawn)	–	–	–	-3.53	–
Cc1cc(-c2n[nH]c(=S)n2/N=C/C=C/c2ccccc2)n[nH]1	–	–	–	–	65.0
COc1ccc(-c2nn(-c3ccccc3)cc2CN(C)CCn2ccnc2C)c(F)c1	–	–	–	–	–
COc1ccc(CN(C)CC(=O)NC(=O)NCc2ccccc2)cc1OC	–	–	4.96	–	–
CN(C1CCCCC1)S(=O)(=O)c1ccc(NC(=S)NC(=O)c2cccs2)cc1	–	–	17.1	–	–
CC(OC(=O)c1cc(S(=O)(=O)N2CCOCC2)ccc1F)C(=O)NC1CCCCC1C (stereo not drawn)	–	–	·	·	–
S=C1Nc2ccccc2Sc2ccc(Cl)cc21	–	–	16.4	–	–
COc1ccc(N2C(=O)C(CC(=O)Nc3ccccc3)N(Cc3cccs3)C2=O)cc1 (stereo not drawn)	15.9	–	–	–	–
SMILES	V-ATPase pH	pCIP destab	Cl transport mod	Dynein cargo inh	ABCB6 inh 2
CC(C)CC1C(=O)N(Cc2cn(CCC3OCCO3)nn2)CCS(=O)(=O)N1Cc1ccc(-c2ccncc2)cc1 (stereo not drawn)	–	·	·	·	–
Cc1cccc(C(=O)NN(C)c2nc(-c3ccccc3)nnc2C(F)(F)F)c1	–	–	–	–	69.0
CCC1(c2ccc(Cl)cc2)NC(=S)N(c2ccccc2)N1 (stereo not drawn)	–	–	22.9	–	–
Cc1cccc([C@@H](NC(=O)OC(C)(C)C)C(=O)OC(C)(C)C)c1	–	·	·	·	68.0
NC(=O)c1ccc(N=Cc2ccc([N+](=O)[O-])s2)cc1	112.7	–	–	-4.05	–
O=C(Nc1cnc2ccccc2c1)c1ccncc1	–	–	–	–	–
CC12CC3CC(C)(C1)CC(C(=O)NC(=S)N1CCCCC1)(C3)C2	–	–	10.5	–	–
N#C/C(=N\Nc1cccc([N+](=O)[O-])c1)C(=O)c1ccc(Br)cc1	–	–	-6.8	–	–
CC(C)C#Cc1cnc2c(c1)C(=O)N([C@H](C)CO)C[C@@H](C)[C@H](CN(C)C(=O)Nc1ccccc1F)O2	–	·	·	·	–
N#Cc1nc(Cc2cccc3ccccc23)oc1NCCN1CCCCC1	–	–	-4.34	–	–
COc1ccc(CC2(CO)CCN(Cc3cccc(OC)c3OC)CC2)cc1	14.6	–	–	–	–
CCCCNC(=O)C1(C)CCN1C(=O)c1ccc(OC)c(C(F)(F)F)c1 (stereo not drawn)	·	·	·	·	–
Cc1cccc(CSc2ncnc3c2cnn3Cc2ccccc2)c1	–	–	–	–	–
